These results are taken from ChEMBL document CHEMBL1151684, “Synthesis and antitumoral activity of novel 3-(2-substituted-1,3,4-oxadiazol-5-yl) and 3-(5-substituted-1,2,4-triazol-3-yl) beta-carboline derivatives” (2008).

Common to all, as to format: functional
One assay deals with MCF7. Nature of the assay: Growth inhibition of human MCF7 cells after 48 hrs by sulforhodamine B assay. The note with it: MCF7, 48 h. In outline: (§1)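 Sulforhodamine B colorimetric assay following the NCI standard protocol, with doxorubicin as positive control. Each compound was tested at four concentrations in 10-fold dilutions (0.25 to 250). GI50, the concentration giving 50% growth reduction versus untreated control cells, was derived from dose–response curves.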

Another assay relates to OVCAR. Nature of the assay: Growth inhibition of human OVCAR cells after 48 hrs by sulforhodamine B assay. In outline: as §1
For another assay, the system named is K562. Nature of the assay: Growth inhibition of human K-562 cells after 48 hrs by sulforhodamine B assay. The note with it: K562, 48 h. The gist of the method: as §1
A short description of assay [1]: Growth inhibition of human PCO3 cells after 48 hrs by sulforhodamine B assay. The note with it: PCO3, 48 h. In outline: as §1
Assay [2] is described as follows: Growth inhibition of human NCI-460 cells after 48 hrs by sulforhodamine B assay. The note with it: NCI-460, 48 h. In outline:
as §1

The test system of a further assay is UACC-62. Nature of the assay: Growth inhibition of human UACC-62 cells after 48 hrs by sulforhodamine B assay. The note with it: UACC-62, 48 h. The gist of the method: as §1
The next assay has as its system HT-29. Nature of the assay: Growth inhibition of human HT-29 cells after 48 hrs by sulforhodamine B assay. The note with it: HT-29, 48 h. The gist of the method:
as §1

The next assay relates to 786-0. Nature of the assay: Growth inhibition of human 786-0 cells after 48 hrs by sulforhodamine B assay. The note with it: 786-0, 48 h. In outline:
as §1

Each structure is given as a SMILES string. Bounds are passed on as bounds.

For `CSc1nnc(-c2cc3c([nH]c4ccccc43)c(-c3ccccc3Cl)n2)n1N`, the 50% growth inhibitory concentration (GI50) in the assay with MCF7 is 20.1 µM; in the assay on OVCAR, 11.2 µM; in the assay with K562, 1.92 µM; in assay [1] it was 22.2 µM; in assay [2], 13.9 µM; with UACC-62, 18.6 µM. The GI50 in the assay with HT-29 came to 20.4 µM; in the assay with 786-0 it was 16.8 µM. Besides, the TGI in the assay with MCF7 was greater than 100 µM; in the assay on OVCAR, 38.4 µM; in the assay with K562, greater than 100 µM; in assay [1] it was greater than 100 µM; in assay [2], 41.8 µM; with UACC-62, 59 µM. Also, the total growth inhibition concentration (TGI) was greater than 100 µM in the assay on HT-29 and 93.5 µM in the assay with 786-0. Also, the LC50 (concentration killing 50% of the cells, NCI protocol) in the assay on OVCAR is greater than 100 µM. Further, in assay [2], the LC50 (concentration for 50% net cell kill) is greater than 100 µM. In the assay on UACC-62, this molecule registered an LC50 (concentration killing 50% of cells, NCI protocol) greater than 100 µM. Further, in the assay with 786-0 (read-out: LC50 (the source's name)), the CC50 is greater than 100 µM.
